Source: PubChem BioAssay
Only some compounds are listed: those with a hit (about 1.9% of all), similar ones and a draw of the others.
rRNA inh HTS = reduced GFP signal of wild-type E. coli, primary screen, bacterial rRNA inhibitor project, GFP/RFP fluorescence, OD600, single point. E. coli WT GFP vs humanized-ribosome RFP mutants, 24 h; hits give low values; DMSO median 0, no signal -100. GFP signal change (wild-type ribosome), % (concentration not given with the values). 1.6% of 350,000 active;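 active = significant combined selectivity score with lowered wild-type GFP, culture density cut under 30%, mutant RFP and density less affected; inactive = any of these conditions unmet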
RAD54 inh = inhibitors of human RAD54 branch migration, primary screen, biochemical, fluorescence, single point. inhibition, % at 10.4 µM. 0.14% of 360,000 active. RAD54 Holliday junction branch migration, FAM/BHQ fluorescence. DNA repair and recombination protein RAD54-like (Homo sapiens), Q92698. AID 602329, 2012;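 active = mean normalized replicate activity at least 40 and at least half of replicates scoring 40 or more; inconclusive = only one of the two criteria met; inactive = mean below 40 and under half of replicates reaching 40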;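 note: 0% = median of neutral control wells and 100% = median of positive control wells; inhibitors cause a drop in the FAM fluorescence signal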
Target sequence (Q92698 whole entry, looked up): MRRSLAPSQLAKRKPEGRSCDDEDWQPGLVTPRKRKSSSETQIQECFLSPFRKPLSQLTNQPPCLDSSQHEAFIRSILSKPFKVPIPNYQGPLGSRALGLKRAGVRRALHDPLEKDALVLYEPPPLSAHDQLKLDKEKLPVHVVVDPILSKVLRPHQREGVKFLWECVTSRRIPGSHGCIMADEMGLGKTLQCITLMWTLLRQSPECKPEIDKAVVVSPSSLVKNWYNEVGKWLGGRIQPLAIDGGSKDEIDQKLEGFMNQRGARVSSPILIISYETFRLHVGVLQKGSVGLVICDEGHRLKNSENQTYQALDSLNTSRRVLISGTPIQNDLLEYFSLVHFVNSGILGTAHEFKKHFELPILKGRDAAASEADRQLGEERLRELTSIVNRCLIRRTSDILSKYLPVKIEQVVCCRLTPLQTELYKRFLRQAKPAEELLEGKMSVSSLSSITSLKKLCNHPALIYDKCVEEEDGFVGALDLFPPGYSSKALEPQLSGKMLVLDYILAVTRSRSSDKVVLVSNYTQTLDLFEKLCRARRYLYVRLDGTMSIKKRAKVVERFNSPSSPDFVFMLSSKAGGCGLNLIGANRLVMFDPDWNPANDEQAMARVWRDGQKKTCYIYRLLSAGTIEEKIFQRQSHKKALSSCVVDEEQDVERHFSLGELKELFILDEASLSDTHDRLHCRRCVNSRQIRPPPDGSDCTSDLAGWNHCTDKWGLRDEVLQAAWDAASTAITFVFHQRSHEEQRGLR
PglD DTNB = C. jejuni PglD acetyltransferase inhibitors, primary screen, biochemical, DTNB colorimetric, single point; AID 602405, 2012; inhibition, % at 12.5 µM; purified PglD enzyme, DTNB colorimetric CoA detection; 0.098% of 360,000 active; UDP-N-acetylbacillosamine N-acetyltransferase PglD (Campylobacter jejuni); in the data active = inhibition above about 16%, passing the limit was not always enough; inconclusive = no clear call, values can overlap the other calls
Cneo AK release = Cryptococcus neoformans cell lysis inducers, primary screen, AK release luminescence, single concentration | C. neoformans lysis, adenylate kinase release luminescence, 4 h; normalised: neutral wells 0, clomiphene wells 100 | lysis activity, % at 15 µM | 0.2% of 360,000 active | AID 651654, 2012;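 active = mean lysis activity across replicates of at least 80%, whatever share of replicates individually reach that level; inactive = mean lysis activity below 80%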
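Schedule: static 4 h at 37 °C with compound, 1 h detection; system: C. neoformans cells; benchmarks: Clomiphene as positive control; buffer or medium: fresh YPD medium; measure: luminescence rise reflecting yeast cell lysis; measured by: luminescent adenylate kinase detection reagent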
RAD52 anneal inh = RAD52 DNA annealing inhibitors, primary screen, biochemical, FRET, single point, set 2. recombinant RAD52 DNA annealing, FRET fluorescence. inhibition, % at 18.7 µM. 0.46% of 360,000 active;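 active = every replicate showing at least 50% inhibition; inconclusive = mean inhibition at least 50% but not in every replicate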
DNA binding = DNA binding of candidate compounds, dose response, artefact control for RAD54 inhibitor project, biochemical, fluorescence polarization, cherry-pick; shares compounds with RAD54 inh; Acridine orange-DNA displacement, 20 min; AC50, µM (doses to about 35 µM), inactives show at the top dose activity change, negative = DNA binding; 8% of 460 active; AID 651673, 2012;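 active = signal drop giving an AC50 within twice the top valid tested concentration of each sample, actives reach about 35 µM in these data; inactive = activity opposite to expected, plus the rest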;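 note: polarization loss reports compound binding to salmon sperm DNA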
PglD inh SP = PglD acetyltransferase inhibitors, confirmation, biochemical, DTNB absorbance, single point, cherry-picked samples. inhibition, % at 20 µM. 320 tested, under 10 active. AID 743156, 2013. shares compounds with PglD DTNB. Purified C. jejuni PglD, DTNB absorbance 412 nm;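 active = mean inhibition across replicates of at least 20% with every single replicate also at 20% or more; inconclusive = mean inhibition at least 20% but some replicate falls below 20%; inactive = mean inhibition under 20% and not all replicates reach it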;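 note: initial rate of CoA release by acetyl transfer from AcCoA to the UDP-4-amino sugar; 0% = median of neutral control wells and 100% = median of positive control wells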
RAD52 DNA ctr = DNA-binding compounds via dye displacement, dose response, artefact control for RAD52 inhibitor project, biochemical, fluorescence polarization, cherry-pick; shares compounds with RAD52 anneal inh; Salmon sperm DNA/acridine orange FP displacement; AC50, µM; 8% of 1,000 active;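 active = fitted half-maximal concentration for signal loss at or below twice the highest dose tested, in every separate run, actives reach about 64 µM in these data; inconclusive = runs disagree, or flat partial signal loss, or poor fit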
* marks the source's active call; other numbers are inactive results; i = inactive; ? = inconclusive; . = not tested or not shown.

SMILES | rRNA inh HTS | RAD54 inh | PglD DTNB | Cneo AK release | RAD52 anneal inh | DNA binding | others
CNC[C@@H]1Oc2ccc(N)cc2C(=O)N(C)C[C@H]1C | 2 | . | . | . | . | .
CN1CCN(c2nc(-c3ccccn3)nc3ccccc23)CC1 | . | ? | 2 | -3 | . | 9%
O=C(Cc1coc2ccc3ccccc3c12)Nc1nccs1 | . | 2 | -4 | 1 | . | .
CN(C)CC(=O)Nc1ccc2c(c1)[C@H]1C[C@@H](CC(=O)NCC3CC3)O[C@H](CO)[C@H]1O2 | 4 | 11 | 1 | -1 | 0 | .
CCNCCNC(=O)c1c(O)c2cccc3c2n(c1=O)CCC3 | . | ? | 22* | 1 | . | -9% | PglD inh SP=-16
CN(C)CCCNc1cc(-c2ccccc2)nc2cc(-c3cccc(F)c3)nn12 | -57 | 90* | -7 | 6 | 67* | -25% | RAD52 DNA ctr=i
CNC[C@H]1Oc2ncc(C3=CCCC3)cc2C(=O)N([C@@H](C)CO)C[C@H]1C | 2 | . | . | . | . | .
CCCCN(CC)CCNC(=O)c1cc2c(-c3ccc(Cl)cc3)nn(C)c2s1 | -9 | 82* | 2 | 2 | 50* | -12% | RAD52 DNA ctr=i
CCC(Oc1ccccc1F)C(=O)NCCCn1ccnc1 (stereo not given) | 2 | -5 | 37* | -4 | 0 | . | PglD inh SP=-3
Cc1ccc(C(=O)c2oc3ccc(Cl)cc3c2NC(=O)CN2CCN(C)CC2)cc1 | -40 | 82* | -2 | 3 | 82* | 1% | RAD52 DNA ctr=i
O=C1NC2(CCCCCC2)C(=O)N1Cc1cccc([N+](=O)[O-])c1 | 6 | 1 | 20* | -6 | -23 | . | PglD inh SP=0
NC(=O)c1ccsc1NC(=O)COC(=O)Cc1c[nH]c2ccccc12 | -18 | -1 | 6 | 0 | -34 | .
O=C(Cn1ccccc1=O)c1ccc(Cl)cc1 | 1 | . | . | . | -29 | .
COc1ccc(NC(=S)N(CCN2CCOCC2)C2CCN(C(C)=O)CC2)cc1Cl | 9 | 2 | 2 | 3 | 1 | .
CCSC1=NCN(CCCC(=O)O)CN1 | . | -36 | 20* | 0 | . | . | PglD inh SP=-2
CCCC#Cc1cnc2c(c1)C(=O)N([C@H](C)CO)C[C@H](C)[C@@H](CN(C)C(=O)NC1CCCC1)O2 | 3 | -7 | -2 | -6 | 9 | .
C[C@H](CO)N1C[C@H](C)[C@@H](CN(C)C(=O)[C@@H](Cc2ccccc2)N(C)C)OCc2ccccc2-c2c(n(C)c3ccccc23)C1=O | 1 | . | . | . | . | .
COc1ccc(NC(=O)CC2SC(=NCC3CCCO3)NC2=O)cc1 (stereo not given) | 10 | 8 | 26* | 2 | -15 | . | PglD inh SP=-2
Cc1cccc2c1-c1sc(C(=O)NCCCN3CCCC(C)C3)cc1CO2 (stereo not given) | -57 | 54* | -4 | -1 | 43 | 2%
CC(=O)Nc1nc(C)c(S(N)(=O)=O)s1 | . | -5 | 24* | -3 | . | . | PglD inh SP=-6
CCOc1ccc(-c2nnc(-c3cccs3)o2)cc1 | . | -4 | 27* | -3 | . | . | PglD inh SP=1
COC(=O)CN1C(=S)N(c2ccc(Cl)cc2)C(=O)C1CC(=O)Nc1ccc(Cl)cc1 (stereo not given) | . | 0 | 0 | 0 | . | .
Nc1nc(N)nc(-c2cccc(Br)c2)n1 | -6 | . | . | . | -10 | .
CO[C@H]1CN(C)C(=O)c2cc(NC(=O)NC(C)C)ccc2OC[C@@H](C)N(C(=O)C2CCC2)C[C@H]1C | -1 | 0 | 1 | 54 | 5 | .
CNC[C@@H]1OCCCC[C@@H](C)Oc2ccc(NC(=O)c3ccccc3)cc2C(=O)N([C@H](C)CO)C[C@@H]1C | -1 | 5 | -2 | -1 | -6 | .
SMILES | rRNA inh HTS | RAD54 inh | PglD DTNB | Cneo AK release | RAD52 anneal inh | DNA binding | others
COc1cc2c(C#N)c(N3CCN(C)CC3)nc(N)c2c(N)n1 | . | 71* | 0 | -1 | . | -17%
CC(C)NC(=O)Nc1ccc2c(c1)C(=O)N(C)C[C@H](C)[C@H](CN(C)C(=O)OC(C)(C)C)O2 | -3 | . | . | . | . | .
c1ccc(CCNc2nc3ccccc3n3nnnc23)cc1 | . | 4 | 25* | -3 | . | . | PglD inh SP=-10
CCCNC(=O)N1CC2(C1)CN(C(=O)CC)[C@H](CO)c1[nH]c3cc(OC)ccc3c12 | 4 | . | . | . | -11 | .
CCN(CC)CC(O)c1ccc2ccc3ccc(O)cc3c2c1 (stereo not given) | -11 | 68* | 0 | 0 | 72* | -7% | RAD52 DNA ctr=i
CCCN(CCC)CCNC(=O)c1cc2c(-c3ccc(Cl)cc3)nn(C)c2s1 | -14 | 61* | 1 | 1 | 52* | -3% | RAD52 DNA ctr=i
CO[C@@H]1CN(C)C(=O)c2cc(NS(=O)(=O)CC(F)(F)F)ccc2OC[C@@H](C)N(Cc2cccnc2)C[C@@H]1C | -1 | 9 | 1 | -1 | -13 | .
Cc1noc(C)c1S(=O)(=O)N(C)C[C@@H]1Oc2ccc(NC(=O)CCC(F)(F)F)cc2CC(=O)N([C@@H](C)CO)C[C@H]1C | -2 | -1 | 2 | -1 | 6 | .
Cc1cccc(Cn2c(Sc3nc(C)cs3)nc3c2c(=O)[nH]c(=O)n3C)c1 | . | ? | -5 | 1 | . | 14%
Oc1ccc(N=Nc2ccc3c(c2)OCCO3)c2cccnc12 | 4 | . | . | . | -7 | .
COc1ccc(-c2n[nH]c(=S)n2-c2ccc3c(c2)OCCO3)cc1 | . | 5 | -3 | 1 | . | .
O=C(NC[C@H]1[C@@H](c2ccccc2)[C@@H](CO)N1Cc1ccccn1)C1CCC1 | 3 | 2 | 1 | 0 | . | .
c1cc2c3c(cccc3c1)C(N1CCCCC1)=N2 | . | 65* | -6 | 4 | . | -20%
O=c1cc(CSc2n[nH]c(=O)n2C2CC2)c2ccc(O)cc2o1 | 4 | ? | -9 | 2 | -2 | -2%
